{
  "source": "paper PMC3057461",
  "about": "(Chemistry & biology, 2011)",
  "key": {"[1]": {"biological_target": "DnaK-DnaJ complex (Escherichia coli, UniProt P0A6Y8)", "sequence (P0A6Y8 whole entry, one chain of several)": "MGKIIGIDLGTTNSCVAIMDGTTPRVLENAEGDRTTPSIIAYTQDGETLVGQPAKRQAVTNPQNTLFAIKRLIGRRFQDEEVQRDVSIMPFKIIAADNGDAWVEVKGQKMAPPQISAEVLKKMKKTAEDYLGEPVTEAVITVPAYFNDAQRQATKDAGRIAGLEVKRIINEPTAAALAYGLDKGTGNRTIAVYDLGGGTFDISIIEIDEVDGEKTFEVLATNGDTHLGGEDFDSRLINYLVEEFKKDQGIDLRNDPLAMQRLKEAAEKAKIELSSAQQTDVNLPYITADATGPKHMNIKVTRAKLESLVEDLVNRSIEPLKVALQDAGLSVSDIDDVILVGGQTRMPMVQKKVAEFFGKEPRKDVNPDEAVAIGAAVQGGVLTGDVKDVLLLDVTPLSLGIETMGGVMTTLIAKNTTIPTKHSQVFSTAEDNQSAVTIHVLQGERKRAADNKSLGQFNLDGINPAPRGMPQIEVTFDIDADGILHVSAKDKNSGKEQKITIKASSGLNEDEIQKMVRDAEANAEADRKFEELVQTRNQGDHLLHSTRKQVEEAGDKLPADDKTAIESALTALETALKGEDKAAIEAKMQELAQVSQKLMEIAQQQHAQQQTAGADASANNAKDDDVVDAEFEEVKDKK", "experiment": "ATPase assay of the DnaK-DnaJ system", "format": "biochemical", "conditions": "for effect on stimulatory activity of DnaJ on DnaK ATPase: DnaJ titration"}, "[2]": {"biological_target": "DnaK-DnaJ interaction (Escherichia coli, UniProt P0A6Y8)", "sequence (P0A6Y8 whole entry)": "as the sequence (P0A6Y8 whole entry, one chain of several) above", "experiment": "DnaK-DnaJ interaction by FRET", "format": "binding", "conditions": "for effect on binding of DnaJ to DnaK: ATP 2 mM"}, "[3]": {"biological_target": "DnaK-J domain (Escherichia coli, UniProt P0A6Y8)", "sequence (P0A6Y8 whole entry, the tested form may be a part)": "as the sequence (P0A6Y8 whole entry, one chain of several) above", "experiment": "J domain stimulation of DnaK ATP turnover", "format": "biochemical", "summary_of_the_method": "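For J-domain-stimulated turnover, His-tagged DnaJ J domain (residues 2–108) was purified with an extra gel-filtration step and stored in Tris pH 7.5 with 150 mM KCl and 5 mM MgCl2. It was then run in the established DnaK ATPase assay. Results are means of triplicates ± SEM.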"}, "[4]": {"biological_target": "T1, DnaK (Escherichia coli, UniProt P0A6Y8)", "T1 sequence (P0A6Y8 whole entry)": "as the sequence (P0A6Y8 whole entry, one chain of several) above", "experiment": "Peptide substrate", "format": "biochemical", "conditions": "model substrate NRLLLTG", "summary_of_the_method": "(§1)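 ATP turnover was measured for purified E. coli DnaK (His-tag cleaved) in the established ATPase assay, alone or with the stimulating partner named. Results are means of triplicates ± SEM.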"}, "[5]": {"biological_target": "DnaJ (Escherichia coli, UniProt P08622)", "sequence (P08622 whole entry)": "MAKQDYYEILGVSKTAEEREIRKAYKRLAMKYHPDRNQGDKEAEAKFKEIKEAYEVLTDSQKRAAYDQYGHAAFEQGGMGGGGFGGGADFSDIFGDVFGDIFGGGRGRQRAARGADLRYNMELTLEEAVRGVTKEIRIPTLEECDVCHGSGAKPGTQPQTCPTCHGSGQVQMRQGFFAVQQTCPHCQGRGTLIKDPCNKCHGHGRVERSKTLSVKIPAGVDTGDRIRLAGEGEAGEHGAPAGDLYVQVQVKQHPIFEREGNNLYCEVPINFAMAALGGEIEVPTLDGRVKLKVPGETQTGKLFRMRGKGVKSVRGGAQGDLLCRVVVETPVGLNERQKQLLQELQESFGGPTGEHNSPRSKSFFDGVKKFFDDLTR", "experiment": "Isothermal calorimetry", "format": "binding", "conditions": "DnaJ 10 μM; titrations noisy"}, "[6]": {"biological_target": "DnaK K106A (Escherichia coli, UniProt P0A6Y8, K106A)", "sequence (P0A6Y8 whole entry K106A)": "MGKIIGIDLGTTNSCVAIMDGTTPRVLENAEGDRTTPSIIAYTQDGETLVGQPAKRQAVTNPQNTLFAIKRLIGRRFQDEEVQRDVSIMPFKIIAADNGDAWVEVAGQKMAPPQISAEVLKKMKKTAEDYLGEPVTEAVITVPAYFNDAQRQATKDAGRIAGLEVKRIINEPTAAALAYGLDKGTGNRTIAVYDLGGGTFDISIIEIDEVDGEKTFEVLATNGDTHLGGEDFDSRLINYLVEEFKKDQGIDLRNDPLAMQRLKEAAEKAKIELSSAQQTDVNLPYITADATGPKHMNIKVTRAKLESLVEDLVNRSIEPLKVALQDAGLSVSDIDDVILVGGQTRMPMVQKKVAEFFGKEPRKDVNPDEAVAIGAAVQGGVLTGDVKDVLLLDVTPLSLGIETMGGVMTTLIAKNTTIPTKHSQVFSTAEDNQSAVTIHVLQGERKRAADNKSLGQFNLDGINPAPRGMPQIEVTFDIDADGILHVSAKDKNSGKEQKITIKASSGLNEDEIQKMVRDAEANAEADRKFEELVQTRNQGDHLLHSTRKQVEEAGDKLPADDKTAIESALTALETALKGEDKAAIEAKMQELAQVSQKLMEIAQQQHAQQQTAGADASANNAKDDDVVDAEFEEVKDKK", "experiment": "Tryptophan fluorescence quench, DnaK K106A control mutant", "format": "binding", "summary_of_the_method": "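DnaK alanine mutants were used at 3 μM with 1 mM ATP. Test compound was added at various concentrations, and quench of intrinsic tryptophan fluorescence was read at 342 nm (Ex 295 nm). Readings from controls lacking DnaK were subtracted, and apparent affinity was derived from the concentration series.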"}, "[7]": {"biological_target": "DnaK-DnaJ (Escherichia coli, UniProt P0A6Y8)", "sequence (P0A6Y8 whole entry)": "as the sequence (P0A6Y8 whole entry, one chain of several) above", "format": "binding", "summary_of_the_method": "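Firefly luciferase was partially digested and adsorbed onto microtiter wells. DnaK was added with DnaJ titrated, in the presence or absence of test compound. Bound DnaK was detected with an anti-DnaK antibody. Each point is the mean of triplicates ± SEM.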"}, "[8]": {"biological_target": "DnaK-GrpE (Escherichia coli, UniProt P0A6Y8)", "experiment": "GrpE-mediated stimulation of DnaK ATP turnover", "format": "biochemical", "summary_of_the_method": "as §1"}, "[9]": {"biological_target": "DnaK-DnaJ-GrpE (Escherichia coli, UniProt P0A6Y8)", "sequence (P0A6Y8 whole entry)": "as the sequence (P0A6Y8 whole entry, one chain of several) above", "experiment": "ATPase assay of DnaK-DnaJ in the presence of GrpE", "format": "biochemical", "conditions": "saturating GrpE (2 μM); DnaK 0.6 μM, DnaJ 1 μM", "summary_of_the_method": "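Purified E. coli DnaK (0.6 μM) and DnaJ (1 μM), with His-tags cleaved, were run in the established ATPase assay with GrpE at 2 μM or a range of GrpE levels. Test compound was given as a dose series, and IC50 was taken from the dose response. Values are means of triplicates ± SEM.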"}, "[10]": {"biological_target": "DnaK (wild type) (Escherichia coli, UniProt P0A6Y8)", "experiment": "Tryptophan fluorescence quench, apparent affinity of myricetin for DnaK", "format": "binding", "conditions": "apparent affinity (Kapp), wild type DnaK 3 μM, ATP 1 mM", "summary_of_the_method": "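Test compound was added at various concentrations to wild-type DnaK, read at 342 nm (Ex 295 nm) for tryptophan fluorescence quench. Conditions were 5 μM nucleotide-free DnaK alone, 5 μM DnaK with 2 mM ATP, or 3 μM DnaK with 1 mM ATP. Apo-DnaK was eluted from the ATP column with 1 M NaCl. DnaK-free controls were subtracted. Triplicates, ± SEM.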"}, "[11]": {"biological_target": "T1, DnaK", "experiment": "Intrinsic ATPase activity of DnaK", "format": "biochemical", "summary_of_the_method": "as §1"}, "[12]": {"biological_target": "J domain (residues 2–108) (Escherichia coli, UniProt P08622)", "sequence (P08622 2-108)": "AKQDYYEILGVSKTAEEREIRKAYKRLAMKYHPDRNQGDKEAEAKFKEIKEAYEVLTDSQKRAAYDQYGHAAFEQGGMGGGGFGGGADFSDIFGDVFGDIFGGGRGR", "experiment": "Isothermal calorimetry", "format": "binding", "conditions": "truncated J domain residues 2–108"}, "[13]": {"biological_target": "T1, DnaK", "experiment": "Tryptophan fluorescence response of DnaK to ATP binding", "conditions": "myricetin 100 μM, DnaK 5 μM, ATP 100 μM", "summary_of_the_method": "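Apo-DnaK (6 μM) was preincubated with test compound (125 μM) for 1 h at 37 °C. Then 500 μM ATP or buffer (Tris, KCl, MgCl2, pH 7.4) was added as one-fifth of the final volume; these are pre-mix concentrations. Tryptophan emission was scanned from 300–400 nm at 295 nm excitation. Runs were done in triplicate.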"}, "[14]": {"conditions": "read-out: IC50 against the DnaK-DnaJ system, DnaK 0.6 μM, DnaJ 1 μM"}},
  "note": "Read-outs that look alike come from different tables or passages of the source.",
  "data": [
    {"compound": "O=C(O[C@@H]1Cc2c(O)cc(O)cc2O[C@@H]1c1ccc(O)c(O)c1)c1cc(O)c(O)c(O)c1", "note": "[ECG, epicatechin-3-gallate]", "values": [
      {"measurement": "IC50", "setting": "[1]", "result": "6 ± 0.9", "unit": "µM"}
    ]},
    {"compound": "COc1cc(OC)c2c(=O)c(O)c(-c3ccc(OC)c(OC)c3)oc2c1", "note": "[QTE, quercetin tetramethyl (5,7,3′,4′) ether]", "values": [
      {"measurement": "IC50", "setting": "[1]; [14]", "result": "> 200", "unit": "µM"}
    ]},
    {"compound": "O=c1cc(-c2cc(O)c(O)c(O)c2)oc2cc(O)cc(O)c12", "note": "[hieracin]", "values": [
      {"measurement": "IC50", "setting": "[1]; [14]", "result": 28.2, "unit": "µM"}
    ]},
    {"compound": "O=c1c(O)c(-c2ccc(O)cc2)oc2cc(O)cc(O)c12", "note": "[kaempferol]", "values": [
      {"measurement": "IC50", "setting": "[1]", "result": "> 200", "unit": "µM"}
    ]},
    {"compound": "O=c1cc(-c2ccc(O)c(O)c2)oc2cc(O)cc(O)c12", "note": "[luteolin]", "values": [
      {"measurement": "IC50", "setting": "[1]", "result": 9.4, "unit": "µM"}
    ]},
    {"compound": "O=c1c(O)c(-c2cc(O)c(O)c(O)c2)oc2cc(O)cc(O)c12", "note": "[myricetin]", "values": [
      {"measurement": "weakening of Kapp between DnaJ and DnaK", "setting": "[2]; 25 μM myricetin, Kapp approx. 560 nM without compound", "result": 5.3, "unit": "fold"},
      {"measurement": "effect on binding of DnaJ to DnaK", "setting": "[2]", "result": "significantly reduced"},
      {"measurement": "effect on J domain stimulatory activity", "setting": "[3]", "result": "able to block"},
      {"measurement": "effect on peptide-mediated stimulation of ATP turnover", "setting": "[4]", "result": "no effect"},
      {"measurement": "binding to DnaJ by ITC", "setting": "[5]", "result": "no apparent affinity"},
      {"measurement": "Kd", "setting": "[6]", "result": "43 ± 5", "unit": "µM"},
      {"measurement": "decrease of maximal amount of bound DnaK", "setting": "[7]; 20 μM myricetin", "result": "approximately 40%"},
      {"measurement": "amount of DnaJ required to promote DnaK binding to luciferase", "setting": "[7]; 20 μM myricetin (62 nM without compound)", "result": 1, "unit": "µM"},
      {"measurement": "effect on stimulation of DnaK by GrpE", "setting": "[8]", "result": "did not influence"},
      {"measurement": "apparent affinity of myricetin in the presence of DnaJ and GrpE", "setting": "[9]", "result": "significantly enhanced"},
      {"measurement": "IC50", "setting": "[1]", "result": 14.5, "unit": "µM"},
      {"measurement": "inhibition (up to, maximal)", "setting": "[1]; DnaK 0.6 μM, DnaJ 1 μM", "result": "up to 75%"},
      {"measurement": "effect on stimulatory activity of DnaJ on DnaK ATPase", "setting": "[1]; myricetin 50 μM", "result": "dramatically weakened"},
      {"measurement": "effect on stimulatory activity of DnaJ on DnaK ATPase", "setting": "[1]; myricetin 200 μM", "result": "completely suppressed"},
      {"measurement": "inhibition at 200 µM", "setting": "[1]; read-out: percent inhibition", "result": 75, "unit": "%"},
      {"measurement": "Kd", "setting": "[10]", "result": "55 ± 7", "unit": "µM"},
      {"measurement": "effect on intrinsic ATPase activity of DnaK", "setting": "[11]", "result": "no effect"},
      {"measurement": "binding to J domain by ITC", "setting": "[12]", "result": "failed to bind"},
      {"measurement": "tryptophan fluorescence response to ATP binding", "setting": "[13]", "result": "responded normally"}
    ]},
    {"compound": "O=c1c(O)c(-c2ccc(O)c(O)c2)oc2cc(O)cc(O)c12", "note": "[quercetin]", "values": [
      {"measurement": "IC50", "setting": "[1]", "result": 27.6, "unit": "µM"},
      {"measurement": "inhibition (up to, maximal)", "setting": "[1]; DnaK 0.6 μM, DnaJ 1 μM", "result": "up to 67%"}
    ]},
    {"compound": "COc1cc(O)c2c(=O)c(O)c(-c3ccc(O)c(O)c3)oc2c1", "note": "[rhamnetin]", "values": [
      {"measurement": "activity against DnaK-DnaJ", "setting": "[1]; DnaK 0.6 μM, DnaJ 1 μM", "result": "inactive"}
    ]},
    {"compound": "(±)-catechin", "values": [
      {"measurement": "effect on binding of DnaJ to DnaK", "setting": "[2]", "result": "did not inhibit"}
    ]}
  ]
}
